Reference: the RNAGym collection of RNA variant scans (doi:10.1038/s41586-018-0170-7)

B1: tRNA (parent)
chain: GUUCCGUUGGCGUAAUGGUAACGCGUCUCCCUCCUAAGGAGAAGACUGCGGGUUCGAGUCCCGUACGGAACG

Variants of: B1
Test: yeast fitness, log relative to wild type (ln ratio); higher = fitter; tRNA-Arg(CCU), competitive growth, 37 C, 1 M NaCl
Summary of the method: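 In BY4742 missing the chromosomal gene, a combinatorial tRNA-Arg(CCU) variant library was maintained on a HIS3 centromeric plasmid. Selection ran ~6.5 generations (~26.5 h) in SC-HIS 1M NaCl at 37 °C, following 4 generations in SC-HIS at 30 °C, with three outputs per input and variant counts by 125 bp paired-end Illumina sequencing. Fitness is the natural log of a genotype's generations relative to the wild type's, with generations taken as inverse-variance-weighted, OD-scaled log2 output/input frequency.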

| Variant | yeast fitness (ln) |
| --- | --- |
| G6A C27U A70G | -0.148 |
| G6A C27U C66U C71U | -0.171 |
| G6A C27U C66A A69G A70U C71U | -0.0879 |
| G6A A43C C46U A70U C71U | -0.151 |
| G6A A43C C46U C66U A69G A70U C71U | -0.233 |
| U2G G6U C66U A70G C71U | -0.151 |
| U2G G6U C27U C66U A69G A70G | -0.375 |
| U2G G6U C27U C66U A69G A70U | -0.276 |
| U2G G6U C27U C46U C66A A69G A70G | -0.214 |
| U2G G6U C27U C46U C66A A69G A70U | -0.0283 |
| G6A C27U A43C C46U | -0.084 |
| G6A C27U C66U A70U C71U | -0.312 |
| U2G G6U C27U C66U A70G | -0.207 |
| U2G G6U C27U C66U A70U | -0.342 |
| G6A C27U A43C C66U | -0.0646 |
| U2G G6U C66U A69G A70U C71U | -0.421 |
| G6A A43C C66A A69G A70G C71U | -0.261 |
| U2G G6U C46U A69G | -0.157 |
| U2G G6U C46U C66U C71U | -0.2 |
| G6A A43C C46U A70G | -0.0876 |
| G6A A43C C46U A70U | -0.117 |
| G6A A43C | -0.0714 |
| G6A C27U A43C A69G A70G C71U | -0.371 |
| G6A A43C C46U C66U A70U C71U | -0.268 |

| Variant | yeast fitness (ln) |
| --- | --- |
| G6A A43C C46U C66U A69G A70G | -0.233 |
| G6A A43C C46U C66U A69G A70U | -0.159 |
| G6A C27U C66A A70U C71U | -0.246 |
| G6A C27U C46U C66U A69G C71U | -0.446 |
| G6A C27U A43C A70G | -0.213 |
| G6A C27U A43C A70U | -0.263 |
| G6A | -0.0301 |
| U2G G6U C27U C66U A70G C71U | -0.312 |
| G6A C27U A43C C46U A69G A70G | -0.237 |
| G6A C27U A43C C46U A69G A70U | -0.16 |
| U2G G6U C66U A69G A70G C71U | -0.235 |
| G6A A43C C66U A70G C71U | -0.26 |
| G6A C27U C46U A69G A70U C71U | -0.331 |
| U2G G6U C46U A69G A70G | -0.109 |
| U2G G6U C46U A69G A70U | -0.402 |
| G6A C27U C66U A69G A70G | -0.368 |
| G6A C27U C66U A69G A70U | -0.214 |
| U2G G6U C46U C66A A70U C71U | -0.0156 |
| G6A C27U A43C | -0.131 |
| U2G G6U C27U C66A A70U C71U | -0.275 |
| U2G G6U C27U C66U C71U | -0.31 |
| U2G G6U C27U C71U | -0.218 |
| G6A C27U A43C A70G C71U | -0.304 |
| U2G G6U C27U C46U A69G A70U | -0.153 |

| Variant | yeast fitness (ln) |
| --- | --- |
| U2G G6U C27U C46U A69G A70G | -0.191 |
| G6A C46U A69G A70G | -0.18 |
| G6A C46U A69G A70U | -0.176 |
| U2G G6U C27U A70G C71U | -0.285 |
| U2G G6U C46U A69G C71U | -0.129 |
| G6A C27U C71U | -0.204 |
| U2G G6U C46U | -0.0208 |
| G6A C27U A70G C71U | -0.291 |
| G6A A43C C46U A69G C71U | -0.171 |
| G6A C27U C46U C66U A70U C71U | -0.237 |
| G6A C27U A43C C66U A69G A70G C71U | -0.371 |
| G6A C27U A43C A69G C71U | -0.353 |
| G6A C46U C66A A69G A70G | -0.148 |
| G6A C46U C66A A69G A70U | -0.178 |
| U2G G6U C46U A70G C71U | -0.165 |
| G6A A69G A70G C71U | -0.263 |
| G6A A43C C66U A70U C71U | -0.384 |
| G6A C27U A43C C46U C66A A69G A70G C71U | -0.292 |
| U2G G6U C66A A69G A70G | -0.25 |
| U2G G6U C66A A69G A70U | -0.000141 |
| U2G G6U C27U C66A C71U | -0.168 |
| U2G G6U C46U C66A A69G A70G | -0.13 |
| U2G G6U C46U C66A A69G A70U | 0.00778 |
| U2G G6U C27U C46U C66A A69G A70U C71U | -0.314 |

| Variant | yeast fitness (ln) |
| --- | --- |
| G6A C27U A43C C46U A70G C71U | -0.25 |
| U2G G6U C27U C46U C66A A69G C71U | -0.293 |
| G6A A43C C46U C66U A70G C71U | -0.144 |
| G6A C27U C46U C66U | -0.0122 |
| G6A C27U C46U C66A | -0.126 |
| G6A C27U A43C C66A A70U | -0.204 |
| G6A C27U A43C C66A A70G | -0.337 |
| U2G G6U C46U A70U C71U | -0.461 |
| G6A C27U C46U A70G | -0.132 |
| G6A C27U C46U A70U | -0.144 |
| U2G G6U C66A A70U C71U | -0.0189 |
| G6A A43C C46U A69G A70U C71U | -0.493 |
| U2G G6U C27U C66A A69G A70U C71U | -0.369 |
| G6A C27U A43C A70U C71U | -0.322 |
| U2G G6U C27U C46U A69G | -0.255 |
| U2G G6U C27U C46U C66A A70G C71U | -0.168 |
| G6A A43C C46U | -0.143 |
| G6A C27U C46U A69G | -0.183 |
| G6A C46U C66A | -0.0719 |
| G6A A43C C66A A70U C71U | -0.395 |
| G6A C27U C46U C66A A70U C71U | -0.234 |
| G6A C27U C66U A69G | -0.0541 |
| U2G G6U C27U C46U A70U C71U | -0.171 |
| U2G G6U C27U C66U A69G | -0.275 |

| Variant | yeast fitness (ln) |
| --- | --- |
| U2G G6U C46U C66U A70G C71U | -0.152 |
| G6A C27U A43C A69G A70U | -0.345 |
| G6A C27U A43C A69G A70G | -0.264 |
| G6A C27U A43C C46U C66U C71U | -0.464 |
| G6A A43C C46U A69G A70G C71U | -0.241 |
| G6A C27U C46U C66A A70U | -0.102 |
| G6A C27U C46U C66A A70G | -0.218 |
| U2G G6U C71U | -0.173 |
| G6A C27U C66U A69G C71U | -0.594 |
| G6A C27U A43C C46U C66U A70U C71U | -0.435 |
| U2G G6U C66A A70U | 0.00254 |
| U2G G6U C66A A70G | -0.0514 |
| G6A C27U A43C C66U A70U | -0.169 |
| G6A C27U A43C C66U A70G | -0.426 |
| G6A C27U A69G C71U | -0.243 |
| U2G G6U C46U C66U A69G C71U | -0.252 |
| U2G G6U C27U C46U C66U A70G | -0.176 |
| U2G G6U C27U C46U C66U A70U | -0.106 |
| G6A C46U | -0.0181 |
| U2G G6U C66U A69G C71U | -0.239 |
| G6A C27U A43C C66A A70G C71U | -0.325 |
| G6A C27U A43C C46U A69G A70G C71U | -0.306 |
| G6A A43C A69G A70G C71U | -0.305 |
| G6A C27U C46U A70U C71U | -0.218 |

| Variant | yeast fitness (ln) |
| --- | --- |
| U2G G6U C66A A70G C71U | -0.249 |
| G6A C46U A69G A70G C71U | -0.146 |
| G6A C27U C46U A69G A70G | -0.237 |
| G6A C27U C46U A69G A70U | -0.257 |
| U2G G6U C27U C66U A69G A70U C71U | -0.439 |
| G6A C27U A43C C46U A70G | -0.128 |
| G6A C27U A43C C46U A70U | -0.139 |
| G6A C27U C46U C66U C71U | -0.0799 |
| G6A C27U C46U | -0.149 |
| G6A C27U A43C A69G A70U C71U | -0.238 |
| G6A A69G A70G | -0.0849 |
| G6A A69G A70U | -0.082 |
| U2G G6U C66A C71U | -0.108 |
| U2G G6U C66U A69G A70G | -0.251 |
| U2G G6U C66U A69G A70U | -0.409 |
| G6A C27U C46U A69G C71U | -0.252 |
| G6A A43C A69G A70G | -0.26 |
| G6A A43C A69G A70U | -0.224 |
| G6A C46U A69G | -0.469 |
| U2G G6U C27U C46U C66U A69G C71U | -0.527 |
| U2G G6U C27U A69G C71U | -0.286 |
| G6A C27U | -0.0758 |
| G6A A43C C46U C66U A69G A70G C71U | -0.24 |
| G6A A43C C46U C66U A70G | -0.0403 |

| Variant | yeast fitness (ln) |
| --- | --- |
| G6A A43C C46U C66U A70U | -0.183 |
| G6A C27U A43C C46U A70U C71U | -0.239 |
| G6A A43C C71U | -0.144 |
| G6A C27U C46U C66U A69G | -0.0373 |
| G6A C27U C46U A69G A70G C71U | -0.219 |
| G6A C27U A43C C46U C66U A70U | -0.183 |
| G6A C27U A43C C46U C66U A70G | -0.193 |
| G6A A43C C66U A69G | -0.109 |
| U2G G6U C46U A69G A70U C71U | -0.311 |
| G6A C27U A43C C66A A70U C71U | -0.37 |
| G6A A69G | -0.0982 |
| U2G G6U C27U C46U C66U A69G A70G C71U | -0.356 |
| U2G G6U C27U A69G A70U | -0.227 |
| G6A A43C C46U A70G C71U | -0.207 |
| G6A C27U C66U A69G A70G C71U | -0.256 |
| G6A C27U C46U C66A A69G A70G C71U | -0.221 |
| G6A C27U A43C C46U C66U A69G A70U C71U | -0.447 |
| G6A C27U A43C C66U A70G C71U | -0.302 |
| G6A C27U A69G A70U C71U | -0.416 |
| G6A C27U A43C C71U | -0.184 |
| G6A A43C C46U C66U A69G C71U | -0.558 |
| G6A C46U A70G | -0.226 |
| G6A C46U A70U | -0.237 |
